T cruzi growth-1 – blocks T. cruzi growth in NIH3T3 culture; AID 624255; inhibition, % at 8.34 µM; actives 5.9% (n = 77,000); T. cruzi beta-gal in NIH3T3, GalScreen luminescence, 90 h;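 active = mean inhibition above about 93%, with at least 55% of replicates each passing it, limit read from the data, passing the limit was not always enough; inconclusive = only one of those two conditions holds; inactive = neither condition holds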
IDH1 mut inh – blocks human IDH1 R132H reductase activity; AID 624101; actives 0.18% (n = 70,000); inhibition, % at 10 µM; O75874; diaphorase/resazurin fluorescence, 60 min; in the data active = inhibition above about 34%; inconclusive = no clear call, values can overlap the other calls; inactive = below about 11%;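 note: 0% = DMSO and 100% = no enzyme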
Target sequence (O75874 whole entry R132H): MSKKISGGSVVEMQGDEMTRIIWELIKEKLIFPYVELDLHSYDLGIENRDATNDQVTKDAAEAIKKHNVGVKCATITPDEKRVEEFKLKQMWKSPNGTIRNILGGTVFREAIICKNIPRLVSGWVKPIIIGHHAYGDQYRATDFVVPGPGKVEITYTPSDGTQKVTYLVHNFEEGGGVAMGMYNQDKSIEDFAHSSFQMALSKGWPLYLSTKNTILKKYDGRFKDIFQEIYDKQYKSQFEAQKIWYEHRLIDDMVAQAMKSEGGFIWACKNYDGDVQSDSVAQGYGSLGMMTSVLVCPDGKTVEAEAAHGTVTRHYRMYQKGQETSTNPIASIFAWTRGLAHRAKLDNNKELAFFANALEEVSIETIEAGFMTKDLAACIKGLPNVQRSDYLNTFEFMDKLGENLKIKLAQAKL
KDM4C inh – KDM4C (human) demethylase inhibition. Q9H3R0. GST-KDM4C 2-372, H3K9me3 peptide, LANCE TR-FRET. inhibition, % at 12.5 µM. actives 0.15% (n = 96,000);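 active = mean replicate inhibition above about 25%, with at least 55% of replicates also reaching it, limit read from the data, passing the limit was not always enough; inconclusive = only one of those two conditions met; inactive = neither condition met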
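Material: GST-tagged GASC-1 (JMJD2C) catalytic fragment, aa 2-372 / Quantity: enzyme final amount 10 nM / Medium: HEPES buffer, pH 7.5, plus ascorbate / Doses: one test concentration per compound / Incubation: 30 min reaction, 60 min detection, RT / Measured by: LANCE TR-FRET / Read-out: inhibition from TR-FRET ratio decrease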
T cruzi growth-2 – Trypanosoma cruzi proliferation inhibition | shares compounds with T cruzi growth-1 | T. cruzi beta-gal in NIH3T3, GalScreen luminescence, 90 h | inhibition, % at 8.35 µM | actives 72% (n = 5,600) | AID 651739;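 active = mean replicate inhibition above about 95% and at least 55% of replicates individually reaching it, limit read from the data; inconclusive = only one of the two criteria is met; inactive = neither criterion is met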
T cruzi growth-3 – Trypanosoma cruzi proliferation inhibition | shares compounds with T cruzi growth-1 | T. cruzi beta-gal in NIH3T3, GalScreen luminescence, 90 h | inhibition, % at 2.09 µM | actives 21% (n = 5,600) | AID 651740;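 active = mean inhibition above about 95%, with at least 55% of replicates also reaching it, limit read from the data; inconclusive = meets just one of the two conditions; inactive = meets neither condition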;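 note: plate controls were neutral control median for no effect and positive control median for full effect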
NIH3T3 tox – NIH/3T3 (mouse) viability loss; shares compounds with T cruzi growth-1; NIH/3T3 viability, CellTiter-Glo ATP luminescence, 90 h; cytotoxicity (signal decrease), % at 8.35 µM; actives 14% (n = 5,600);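 active = mean signal decrease across replicates above about 35% based on untreated-well scatter, with enough replicates individually passing, limit read from the data; inconclusive = no rule stated though some were filed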;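 note: 0% = median of neutral control wells and 100% = median of positive control wells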
3T3 cytotox 2 – kills mouse NIH/3T3 fibroblasts; shares compounds with T cruzi growth-1; inhibition, % at 24.9 µM; NIH/3T3 viability, CellTiter-Glo ATP luminescence, 90 h; actives 56% (n = 5,600);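 active = mean loss of cell viability signal at or above a set limit, and enough replicates individually reaching it; inconclusive = meets only the mean limit or only the replicate share; inactive = meets neither condition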;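 note: 0% = median of neutral control wells and 100% = median of positive control wells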
* marks the source's active call; other numbers are inactive results; ? = inconclusive; / = not tested or not shown. The sample as a whole holds a higher share of hits than the screen did.

SMILES | T cruzi growth-1 | IDH1 mut inh | KDM4C inh | T cruzi growth-2 | T cruzi growth-3 | NIH3T3 tox | 3T3 cytotox 2
C[C@@H]1CCCCO[C@@H](CN(C)C(=O)Nc2ccc(C(F)(F)F)cc2)[C@@H](C)CN([C@H](C)CO)C(=O)c2cc(NC(=O)Nc3ccc(F)cc3)ccc2O1 | / | -1 | -1 | / | / | / | /
Cc1ccc(S(=O)(=O)Nc2ccc3c(c2)C(=O)N([C@@H](C)CO)C[C@@H](C)[C@H](CN(C)C(=O)Nc2cccc4ccccc24)OCCCC[C@@H](C)O3)cc1 | 103* | 3 | -2 | 109* | 87 | -9 | -1
C[C@H](CO)N1C[C@H](C)[C@@H](CN(C)Cc2ccc(C(=O)Nc3ccccc3N)cc2)Oc2c(NC(=O)Nc3ccccc3)cccc2C1=O | 87 | / | 0 | / | / | / | /
CCc1cnc(N2[C@H](C#N)[C@H](c3ccc(C#CC(C)C)cc3)[C@H]2CO)s1 | 107* | / | -1 | 98* | 108* | 16 | 26*
COCC(=O)N1[C@@H](C#N)[C@H](c2ccc(C#Cc3ccccc3F)cc2)[C@@H]1CO | 101* | / | 0 | 103* | 7 | -7 | 7
COC(=O)c1ccc(CSc2n[nH]c(-c3ccccc3OC)n2)o1 | / | -1 | / | / | / | / | /
CC(C)CC#Cc1ccc([C@H]2[C@H]3CN(C(=O)Nc4ccccc4)CCCCN3[C@H]2CO)cc1 | 101* | / | 8 | 98* | 91 | 27 | 83*
O=C(CSc1nnc(-c2ccccc2Cl)n1-c1ccccc1)Nc1ccccc1Cl | / | 0 | / | / | / | / | /
COc1cc([N+](=O)[O-])ccc1NC(=O)CN(C)S(=O)(=O)c1ccc(C)cc1 | / | 0 | / | / | / | / | /
O=C(/C=C/CCc1ccccc1)CCc1ccccc1 | / | 4 | / | / | / | / | /
CNC[C@@H]1Oc2cc(C#Cc3cccc(OC)c3)ccc2S(=O)(=O)N([C@H](C)CO)C[C@H]1C | 106* | -2 | 0 | 109* | 84 | 17 | 103*
Cc1ccc(-c2ccc3c(c2)O[C@H](CN(C)C(=O)C2CCCCC2)[C@@H](C)CN([C@@H](C)CO)S3(=O)=O)cc1 | 123* | / | -2 | 102* | 100* | 3 | 104*
COc1ccc(CNCCSc2nnnn2C)cc1 | / | 0 | / | / | / | / | /
C[C@H](CO)N1C[C@H](C)[C@@H](CN(C)Cc2ccccn2)Oc2cc(C#CCN(C)C)ccc2S1(=O)=O | ? | -1 | 1 | / | / | / | /
C[C@@H]1CN([C@@H](C)CO)C(=O)c2cc(NS(=O)(=O)c3ccc(F)cc3)ccc2O[C@@H](C)CCCCO[C@H]1CN(C)S(=O)(=O)c1ccccc1 | 0 | 2 | -1 | / | / | / | /
COCC#Cc1ccc2c(c1)O[C@H](CN(C)S(=O)(=O)c1ccc(OC)cc1)[C@@H](C)CN([C@H](C)CO)S2(=O)=O | / | 3 | -2 | / | / | / | /
COc1ccc([N+](=O)[O-])cc1NC(=O)CCSc1ccc(C)cc1 | / | -1 | / | / | / | / | /
CCOC(=O)Nc1ccc2c(c1)N(C(=O)CCN1CCOCC1)c1ccccc1CC2 | / | 0 | / | / | / | / | /
CC(/C=C/C(=O)NO)=C\c1cccc(OCc2ccc(-c3ccncc3)cc2)c1 | / | 0 | / | / | / | / | /
C[C@H](CO)N1C[C@H](C)[C@H](CN(C)C(=O)Nc2cccc3ccccc23)Oc2ncc(-c3cc4ccccc4o3)cc2C1=O | ? | 0 | 1 | 102* | 89 | 45* | 102*
COc1ccc(Br)cc1/C=N/NC(=O)c1cccc(C(=O)NO)c1 | / | -1 | / | / | / | / | /
COc1ccccc1CNC(=O)C[C@H]1CC[C@@H]2[C@H](COC[C@H](O)CN2Cc2ccc3c(c2)OCO3)O1 | 94 | / | -1 | / | / | / | /
CO[C@@H](CN(C)S(=O)(=O)c1ccc(C)cc1)[C@@H](C)CN(Cc1ccccc1Cl)[C@H](C)CO | 100* | 0 | 0 | 95* | 32 | ? | 51*
CCOc1ccccc1NC(=O)CSc1nc2sc(C)c(C)c2c(=O)n1-c1ccccc1 | / | 0 | / | / | / | / | /
C[C@H]1CCCCO[C@H](CN(C)C(=O)NC2CCCCC2)[C@@H](C)CN([C@@H](C)CO)C(=O)c2cc(NS(=O)(=O)c3ccccc3)ccc2O1 | 103* | / | -2 | 67 | 16 | -32 | -6
SMILES | T cruzi growth-1 | IDH1 mut inh | KDM4C inh | T cruzi growth-2 | T cruzi growth-3 | NIH3T3 tox | 3T3 cytotox 2
C[C@@H]1CN([C@H](C)CO)S(=O)(=O)c2ccc(C3=CCCC3)cc2O[C@@H]1CN(C)CC1CCCCC1 | 0 | 0 | -2 | / | / | / | /
CCOc1ccc(-n2c(SCC(=O)OC)nnc2-c2ccccc2)cc1 | / | 0 | / | / | / | / | /
O=C(NC[C@@H]1[C@H](c2ccccc2)[C@H](CO)N1C(=O)Cc1cccnc1)C1CC1 | -7 | / | 2 | / | / | / | /
C[C@@H](O)C#Cc1ccc([C@@H]2[C@H]3CN(C(=O)c4ccncc4)CCCCN3[C@H]2CO)cc1 | 93 | / | 0 | / | / | / | /
C/C=C/c1ccc([C@@H]2[C@H](CO)N(Cc3ccccn3)[C@H]2CNC(C)=O)cc1 | 98* | / | 3 | -17 | -13 | 0 | 9
C[C@H]1CN([C@@H](C)CO)S(=O)(=O)c2ccc(C#Cc3ccccc3F)cc2O[C@H]1CN(C)C(=O)Cc1cccnc1 | 50 | 16 | -2 | / | / | / | /
C[C@@H]1CN([C@@H](C)CO)C(=O)c2cc(NC(=O)C3CCCCC3)ccc2O[C@@H]1CN(C)Cc1ccc(C(F)(F)F)cc1 | 72* | 1 | -1 | 78 | 15 | 26 | 31*
CC(=O)N(C)C[C@H]1Oc2cc(C#CC3CCCC3)ccc2S(=O)(=O)N([C@@H](C)CO)C[C@H]1C | 56 | / | -1 | / | / | / | /
OC[C@H]1[C@@H](c2ccc(-c3cccnc3)cc2)[C@H]2CN(Cc3ccccn3)CCCCN21 | 72 | / | 0 | / | / | / | /
Cc1ccc(S(=O)(=O)N2C[C@H](O)COC[C@@H]3O[C@H](CC(=O)N[C@@H]4CCN(Cc5ccccc5)C4)CC[C@H]32)cc1 | 68 | / | 1 | / | / | / | /
OC[C@H]1[C@@H](c2ccc(-c3ccccc3F)cc2)[C@@H]2CN(Cc3cccnc3)CCCCN12 | 85 | / | -1 | / | / | / | /
COc1ccccc1NC(=O)CSc1nc(O)cc(=O)n1-c1ccccc1 | / | 0 | / | / | / | / | /
COc1ccc(-c2nnc(SCC(N)=O)n2-c2cccc(C(F)(F)F)c2)cc1OC | / | 0 | / | / | / | / | /
C[C@@H]1CCCCO[C@H](CN(C)S(=O)(=O)c2ccccc2)[C@H](C)CN([C@H](C)CO)C(=O)c2cc(NC(=O)Nc3cccc4ccccc34)ccc2O1 | 108* | 2 | -3 | 106* | 110* | 12 | ?
N#C[C@H]1[C@@H](c2ccc(C#CCC3CCCC3)cc2)[C@H](CO)N1C(=O)CN1CCOCC1 | 90 | / | -1 | / | / | / | /
